The test system of one assay is mouse brain homogenate. The assay can be described thus: DDA neosynthesis assay. The settings on record: 2 μM [14C]-5,6α-EC, His 0.5–200 μM, 37 °C, 10 min. It counts as biochemical.
Assay [1] has as its target T1, ChEH (Mus musculus, UniProt O88455+P70245).
T1 sequence (P70245 1-230): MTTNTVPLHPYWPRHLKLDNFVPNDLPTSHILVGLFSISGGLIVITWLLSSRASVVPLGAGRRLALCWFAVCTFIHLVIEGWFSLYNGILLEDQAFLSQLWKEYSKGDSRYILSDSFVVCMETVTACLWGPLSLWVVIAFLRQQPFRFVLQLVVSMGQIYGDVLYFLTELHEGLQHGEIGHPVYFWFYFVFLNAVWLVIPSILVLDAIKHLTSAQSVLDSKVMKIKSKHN
T1 sequence (O88455 1-471): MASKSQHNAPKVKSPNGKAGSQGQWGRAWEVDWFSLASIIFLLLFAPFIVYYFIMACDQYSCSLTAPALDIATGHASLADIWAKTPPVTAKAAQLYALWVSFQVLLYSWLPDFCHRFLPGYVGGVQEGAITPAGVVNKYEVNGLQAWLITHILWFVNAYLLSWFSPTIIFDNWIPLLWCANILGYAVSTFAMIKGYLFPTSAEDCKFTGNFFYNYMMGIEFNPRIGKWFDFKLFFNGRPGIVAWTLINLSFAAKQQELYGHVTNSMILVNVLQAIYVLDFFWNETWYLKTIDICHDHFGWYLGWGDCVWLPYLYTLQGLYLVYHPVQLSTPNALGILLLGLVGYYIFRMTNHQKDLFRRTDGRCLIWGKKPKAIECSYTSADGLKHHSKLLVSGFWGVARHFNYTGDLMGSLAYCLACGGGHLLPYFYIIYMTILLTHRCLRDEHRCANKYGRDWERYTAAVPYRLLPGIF
The assay is described as follows: ChEH activity in murine melanoma B16F10 cells. The class given is cell-based.

The target of assay [2] is T2, ChEH (Homo sapiens, UniProt Q15125+Q9UBM7). The assay can be described thus: Modality of ChEH inhibition in MCF-7 cell extracts. It counts as biochemical. Conditions: MCF-7 cell extracts, 0.5, 1 and 5 μM DDA; Km increased, Vmax unchanged.
Another assay deals with T3, rat mEH (Rattus norvegicus, UniProt P07687).
T3 sequence (P07687 1-455): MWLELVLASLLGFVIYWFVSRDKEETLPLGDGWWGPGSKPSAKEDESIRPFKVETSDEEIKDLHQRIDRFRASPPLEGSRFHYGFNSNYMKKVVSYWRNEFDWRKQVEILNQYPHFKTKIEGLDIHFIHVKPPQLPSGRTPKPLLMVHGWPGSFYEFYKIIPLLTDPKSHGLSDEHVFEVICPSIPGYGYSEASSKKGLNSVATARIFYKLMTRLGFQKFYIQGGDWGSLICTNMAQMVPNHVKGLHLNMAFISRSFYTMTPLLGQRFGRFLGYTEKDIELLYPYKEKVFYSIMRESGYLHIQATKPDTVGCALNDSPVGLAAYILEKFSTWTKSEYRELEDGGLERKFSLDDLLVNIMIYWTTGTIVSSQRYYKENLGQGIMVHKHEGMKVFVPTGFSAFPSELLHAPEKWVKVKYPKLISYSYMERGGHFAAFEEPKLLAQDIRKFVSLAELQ
The assay can be described thus: mEH activity assay. It counts as biochemical.

The test system of a further assay is TS/A cells. The assay is described as follows: TS/A cell differentiation in vitro. It counts as cell-based, mouse. The settings on record: 24 h.
The next assay concerns ER. The assay is described as follows: ER-dependent transcriptional activity. It counts as cell-based, human. Conditions: MELN cells; for inhibition of luciferase stimulation by E2 (ER antagonism): with 10 nM E2, Tam 1 μM.
The next assay concerns TS/A mammary tumours. The assay can be described thus: TS/A mammary tumours implanted s.c. into immunocompetent mice. It counts as in vivo, mouse. Summed up:
(§1)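 Female mice, 6–8 weeks old, held specific-pathogen-free after 2 weeks quarantine. Strains were C57BL/6 for B16F10 and BALB/c for TS/A. 35,000 exponentially growing cells in 150 μl PBS were implanted s.c. into the flank. Dosing was s.c. every 5 days from implantation day, with a s.c. vehicle control (n=10 per group). Survival was by Kaplan–Meier with log-rank test.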

Another assay concerns B16F10 melanoma tumours. The assay can be described thus: B16F10 melanoma tumours implanted s.c. into immunocompetent mice. It counts as in vivo, mouse. Summed up:
as §1

Assay [3] deals with T1, ChEH. The assay can be described thus: ChEH activity in murine mammary TSA cells. The class given is cell-based.
Assay [4] deals with T2, ChEH. The assay can be described thus: ChEH activity in whole MCF-7 cells. The class given is cell-based. The settings on record: for IC50 of ChEH inhibition, fold higher than DDA / ChEH inhibition (in words): MCF-7 cells. Summed up:
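Whole MCF-7 cells were grown in RPMI with 5% FBS. Conversion to [14C]-CT was resolved by TLC and quantified by densitometry. IC50 came from dose–response curves, as mean±s.e.m. of three independent experiments.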

In another assay the target is T4, Human sEH (Homo sapiens, UniProt P34913).
T4 sequence (P34913 1-555): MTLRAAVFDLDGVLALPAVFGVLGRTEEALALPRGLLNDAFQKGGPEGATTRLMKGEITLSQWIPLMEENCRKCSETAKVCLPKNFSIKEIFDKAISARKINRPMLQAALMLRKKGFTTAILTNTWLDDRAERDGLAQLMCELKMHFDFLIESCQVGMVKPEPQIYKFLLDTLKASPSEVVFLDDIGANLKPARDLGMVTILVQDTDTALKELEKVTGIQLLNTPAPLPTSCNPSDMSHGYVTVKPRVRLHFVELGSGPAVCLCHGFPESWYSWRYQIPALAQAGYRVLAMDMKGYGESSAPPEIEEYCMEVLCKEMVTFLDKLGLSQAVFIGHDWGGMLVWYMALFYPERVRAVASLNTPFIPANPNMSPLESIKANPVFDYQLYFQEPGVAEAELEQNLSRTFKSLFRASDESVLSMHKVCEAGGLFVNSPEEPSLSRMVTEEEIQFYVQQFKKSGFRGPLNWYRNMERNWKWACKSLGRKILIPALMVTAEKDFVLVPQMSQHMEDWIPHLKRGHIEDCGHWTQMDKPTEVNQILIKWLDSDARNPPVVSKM
The assay can be described thus: sEH activity assay. It counts as biochemical.

Assay [5] concerns the target T2, ChEH. The assay is described as follows: ChEH activity in human melanoma SK-Mel-28 cells. It counts as cell-based.
Another assay concerns B16F10 cells. The assay is described as follows: B16F10 cell differentiation in vitro. The settings on record: 24 h. It counts as cell-based, mouse.
Assay [6] concerns ChEH. Conditions: microsomes from rat liver; cited from earlier work.
Where [7] appears, read: TS/A tumours, DDA 3.7 μg kg−1, 30 days.
The mark [8] stands for this setting: B16F10, treated every 5 days from day of implantation, DDA 0.37 μg kg−1 s.c.

Each structure is given as a SMILES string. “Also recorded” adds a separate entry of the source.

T2 sequence (Q15125 whole entry): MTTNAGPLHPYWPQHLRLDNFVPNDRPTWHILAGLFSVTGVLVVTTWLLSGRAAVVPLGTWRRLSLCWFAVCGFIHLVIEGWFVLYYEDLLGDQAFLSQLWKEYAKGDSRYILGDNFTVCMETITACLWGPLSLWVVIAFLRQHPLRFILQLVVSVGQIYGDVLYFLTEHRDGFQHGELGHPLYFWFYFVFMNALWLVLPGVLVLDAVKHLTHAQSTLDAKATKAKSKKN
T2 sequence (Q9UBM7 whole entry): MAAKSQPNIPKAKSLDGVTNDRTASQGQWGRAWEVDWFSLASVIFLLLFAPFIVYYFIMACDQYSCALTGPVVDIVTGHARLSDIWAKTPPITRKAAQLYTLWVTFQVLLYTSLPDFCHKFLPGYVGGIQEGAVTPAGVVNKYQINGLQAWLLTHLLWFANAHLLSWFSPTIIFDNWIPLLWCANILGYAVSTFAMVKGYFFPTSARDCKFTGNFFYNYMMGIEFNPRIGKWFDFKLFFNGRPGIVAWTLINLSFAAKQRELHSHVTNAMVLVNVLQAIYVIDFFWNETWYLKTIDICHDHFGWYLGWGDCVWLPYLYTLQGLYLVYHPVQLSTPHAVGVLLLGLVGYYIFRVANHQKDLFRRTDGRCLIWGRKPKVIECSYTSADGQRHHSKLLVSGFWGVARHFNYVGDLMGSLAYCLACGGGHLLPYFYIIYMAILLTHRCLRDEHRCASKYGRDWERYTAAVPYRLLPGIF

As to `NCCc1c[nH]cn1` [His, histamine], in the assay on mouse brain homogenate, the “apparent Vmax of DDA formation” value was 0.12±0.04 pmol per mg protein per min.
As for `CC(C)CCC[C@@H](C)[C@H]1CC[C@H]2[C@@H]3C[C@@H](NCCc4c[nH]cn4)[C@@]4(O)C[C@@H](O)CC[C@]4(C)[C@H]3CC[C@]12C` [DDA, 5α-Hydroxy-6β-[2-(1H-imidazol-4-yl)-ethylamino]-cholestan-3β-ol], on ChEH [1], the 50% inhibitory concentration (IC50) (commonly the concentration at which inhibition is half-maximal) came to 252 ± 81 nM. For the same compound, the “modality of ChEH inhibition” value on ChEH [2] is “competitive”. For the same compound, at rat mEH, the “mEH inhibition (in words)” value is on record as “did not inhibit these enzymes; also recorded: not an inhibitor”. In the assay on TS/A cells (1 μM DDA), the “increase in ORO staining of neutral lipid droplets vs vehicle” value was 2.4 fold and the “increase in intracellular triglycerides vs vehicle” value is 7 fold. Further, in the assay on TS/A cells (2.5 μM DDA), the “MFGE8/lactadherin (immunostaining, flow cytometry)” value is recorded as “increased”; the “increase in ORO staining of neutral lipid droplets vs vehicle” value is reported as 3 fold; the “increase in intracellular triglycerides vs vehicle” value was 9 fold. Besides, the “stimulation of luciferase expression (ER agonism)” value with ER (increasing concentrations, without E2) is “did not stimulate the expression of luciferase”. Further, the “inhibition of luciferase stimulation by E2 (ER antagonism)” value with ER is on record as “did not inhibit luciferase stimulation by 17β-estradiol”. Further, in the assay with TS/A mammary tumours (setting [7]), the “MFGE8/lactadherin expression in tumour sections (immunohistochemistry)” value is on record as “increased expression of milk fat globule (MFGE8)/lactadherin” and the “neutral lipid droplets in tumour sections (ORO)” value is on record as “increased accumulation of neutral lipid droplets”. Besides, the “intra-tumour immune cell infiltration (CD3, CD11c)” value in the assay with TS/A mammary tumours (TS/A tumours, DDA 3.7 μg/kg, 30 days) is “increased infiltration of CD3^+ T lymphocytes and CD11c^+ dendritic cells”. For the same compound, the “animal survival at day 50” value with TS/A mammary tumours (TS/A, treated every 5 days from day of implantation, DDA 0.37 μg kg−1 s.c.) stood at 60%. Besides, in the assay with B16F10 melanoma tumours (setting [8]), the “survivors at day 50” value is reported as 40% and the “tumour growth vs control” value is “significantly inhibited tumour growth”. Further, in the assay on B16F10 melanoma tumours (B16F10 tumours, DDA 3.7 μg kg−1, 23 days), the “melanin production in tumour sections (Masson–Fontana)” value was “increased production of melanin”. For the same compound, the “intra-tumour immune cell infiltration (CD3, CD11c)” value in the assay on B16F10 melanoma tumours (B16F10 tumours, DDA 3.7 μg/kg, 23 days) is “increased infiltration of CD3^+ T lymphocytes and CD11c^+ dendritic cells”. The same compound had an IC50 on ChEH [3] of 284 ± 70 nM. Also, the half-maximal inhibitory concentration (IC50) against ChEH [4] amounted to 120 ± 20 nM. The “sEH inhibition (in words)” value on Human sEH is “did not inhibit these enzymes; also recorded: not an inhibitor”. The same compound had an IC50 against ChEH [5] of 72 ± 15 nM. Further, in the assay on B16F10 cells, the melanin content entry is on record as “increased in a concentration-dependent manner up to 2.5 μM DDA” and the tyrosinase activity entry is recorded as “increased activity of tyrosinase”.
`CC(C)CCC[C@@H](C)[C@H]1CC[C@H]2[C@@H]3C(=O)C=C4C[C@@H](O)CC[C@]4(C)[C@H]3CC[C@]12C` [7-ketocholesterol]: in the assay on ChEH [6], the “ChEH inhibition (in words)” value is given as “inhibited ChEH in microsomes from rat liver”. On ChEH [4], it took 5090 ± 1400 nM to reach half-maximal inhibition (IC50) and the “IC50 of ChEH inhibition, fold higher than DDA” value amounted to 42 fold.
In the case of `CC(C)CCC[C@@H](C)[C@H]1CC[C@H]2[C@@H]3[C@H](O)C=C4C[C@@H](O)CC[C@]4(C)[C@H]3CC[C@]12C` [Compound 7α-OHCh, 7α-hydroxycholesterol], in the assay on ChEH [6], the “ChEH inhibition (in words)” value is on record as “inhibited ChEH in microsomes from rat liver”. At ChEH [4], the concentration for half-maximal inhibition (IC50) was found to be 12000 ± 2900 nM and the “IC50 of ChEH inhibition, fold higher than DDA” value stood at 100 fold.
On to `C[C@H](CCCC(C)(C)O)[C@H]1CC[C@H]2[C@@H]3CC=C4C[C@@H](O)CC[C@]4(C)[C@H]3CC[C@]12C` [Compound 25-OHCh], for which the “ChEH inhibition (in words)” value is “did not inhibit ChEH” in the assay on ChEH [6] and “unable to inhibit ChEH” on ChEH [4].
Regarding `CC/C(=C(\c1ccccc1)c1ccc(OCCN(C)C)cc1)c1ccccc1` [Tam, Tamoxifen, reference compound], the “inhibition of luciferase stimulation by E2 (ER antagonism)” value in the assay with ER is given as “completely inhibited luciferase expression”.
With `CC(C)CCC[C@@H](C)[C@H]1CC[C@H]2[C@@H]3C[C@@H](n4cncc4CCN)[C@@]4(O)C[C@@H](O)CC[C@]4(C)[C@H]3CC[C@]12C` [Compound C17, 5α-hydroxy-6β-[5-(2-amino-ethyl)-imidazol-1-yl]-cholestan-3β-ol], the “ChEH inhibition (in words)” value on ChEH [1] (B16F10 cells) was “inactive against ChEH”; at ChEH [3] (TSA cells) it was “inactive against ChEH”; at ChEH [4] it was “did not inhibit ChEH activity”; at ChEH [5] (SK-Mel-28 cells), “inactive against ChEH”.
